Test results: ChEMBL document CHEMBL3860041, “Synthesis, biological evaluation and molecular modeling study of some new methoxylated 2-benzylthio-quinazoline-4(3H)-ones as nonclassical antifolates” (Bioorg Med Chem Lett, 2016)
Converted amounts (≈) assume the structure as drawn.

Columns and labels:
Escherichia coli [1] = test: Antimicrobial activity against Escherichia coli IFO 3301 at 200 ug/disc measured after 24 hrs by agar disc-diffusion method; format: functional; settings: IFO 3301, 24 h, read-out: DIZ
Candida albicans = test: Antimicrobial activity against Candida albicans IFO 0583 at 200 ug/disc measured after 48 hrs by agar disc-diffusion method; format: functional; settings: IFO 0583, 48 h, read-out: DIZ
Staphylococcus aureus [2] = test: Antimicrobial activity against Staphylococcus aureus IFO 3060 at 200 ug/disc measured after 24 hrs by agar disc-diffusion method; format: functional; settings: IFO 3060, 24 h, read-out: DIZ
Escherichia coli [3] = test: microbe, parasite or virus in culture; settings: IFO 3301, 24 h
Staphylococcus aureus [4] = test: Antimicrobial activity against Staphylococcus aureus IFO 3060 measured after 24 hrs by microdilution method; format: functional; settings: IFO 3060, 24 h
Bacillus subtilis [5] = test: Antimicrobial activity against Bacillus subtilis IFO 3007 measured after 24 hrs by microdilution method; format: functional; settings: IFO 3007, 24 h
Bacillus subtilis [6] = test: Antimicrobial activity against Bacillus subtilis IFO 3007 at 200 ug/disc measured after 24 hrs by agar disc-diffusion method; format: functional; settings: IFO 3007, 24 h, read-out: DIZ
Pseudomonas aeruginosa = test: Antimicrobial activity against Pseudomonas aeruginosa IFO 3448 at 200 ug/disc measured after 24 hrs by agar disc-diffusion method; format: functional; settings: IFO 3448, 24 h, read-out: DIZ
[7] = Growth inhibition of human MDA-MB-435 cells at 10 uM after 48 hrs by SRB assay relative to control; format: functional; settings: MDA-MB-435, 48 h, read-out: GI
Procedure, shortened: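 NCI 60-cell-line panel, nine tumor subpanels; compounds tested at a single dose of 10 μM in the primary screen.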

| SMILES | zone of inhibition at 200 µg/disc (Escherichia coli [1]) | zone of inhibition at 200 µg/disc (Candida albicans) | zone of inhibition at 200 µg/disc (Staphylococcus aureus [2]) | MIC (Escherichia coli [3]) | MIC (Staphylococcus aureus [4]) | MIC (Bacillus subtilis [5]) | zone of inhibition at 200 µg/disc (Bacillus subtilis [6]) | zone of inhibition at 200 µg/disc (Pseudomonas aeruginosa) | inhibition of growth at 10 µM [7] |
| --- | --- | --- | --- | --- | --- | --- | --- | --- | --- |
| COc1cc2nc(SCc3cc(OC)c(OC)c(OC)c3)n(Cc3ccccc3)c(=O)c2cc1OC | 16 mm | 8 mm | 20 mm | 8 mg/L (≈ 15.7 µM) | 4 mg/L (≈ 7.86 µM) | 4 mg/L (≈ 7.86 µM) | 22 mm | 8 mm |  |
| COc1cc(CSc2nc3ccc(Cl)cc3c(=O)n2-c2ccccc2)cc(OC)c1OC | 16 mm | 8 mm | 17 mm | 8 mg/L (≈ 17.1 µM) | 8 mg/L (≈ 17.1 µM) | 4 mg/L (≈ 8.53 µM) | 20 mm | 8 mm | 75.6% |
| COc1cc(CSc2nc3ccc(Cl)cc3c(=O)n2Cc2ccccc2)cc(OC)c1OC |  |  |  |  |  |  |  |  | 98.2% |
| COc1ccc(-n2c(SCc3cc(OC)c(OC)c(OC)c3)nc3ccc(Cl)cc3c2=O)cc1 |  |  |  |  |  |  |  |  | 12.4% |
| COc1cc2nc(SCc3cc(OC)c(OC)c(OC)c3)n(-c3ccccc3OC)c(=O)c2cc1OC |  |  |  |  |  |  |  |  | 100% |
| COc1ccc(CSc2nc3cc(OC)c(OC)cc3c(=O)n2-c2ccc(OC)cc2OC)cc1 |  |  |  |  |  |  |  |  | 38% |
